Assay results reported in ChEMBL document CHEMBL3826888, “New naphthalene derivatives and isoquinoline alkaloids from Ancistrocladus cochinchinensis with their anti-proliferative activity on human cancer cells” (Bioorg Med Chem Lett, 2016).
≈ marks a conversion by molar mass, not a printed value. Blank lines part the entries; values can stand above or below the compound they belong to.

Legend:
Plasmodium falciparum [1] = experiment: Antiparasitic activity against Plasmodium falciparum K1; format: functional, organism-based
[2] = Antiproliferative activity against human HL60 cells assessed as cell death at 20 ug/ml after 3 days by sulforhodamine B assay relative to control; format: functional, HL-60
How it was run: (§1)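 Human cancer cell lines HL-60 (promyelocytic leukemia), LU-1 (lung carcinoma) and SK-MEL-2 (melanoma) were screened by sulforhodamine B assay, with each sample at a single concentration of 20 µg/mL. The read-out was percentage cell death; samples giving over 50% death went on to dose-response testing. Ellipticine was the positive control throughout.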

Lu1 [3] = experiment: Antiproliferative activity against human Lu1 cells assessed as cell death at 20 ug/ml after 3 days by sulforhodamine B assay relative to control; format: functional; how it was run: as §1
SK-MEL-2 [4] = experiment: Antiproliferative activity against human SK-MEL-2 cells assessed as cell death at 20 ug/ml after 3 days by sulforhodamine B assay relative to control; format: functional; how it was run: as §1
[5] = tested on: Trypanosoma brucei brucei; experiment: Antitrypanosomal activity against Trypanosoma brucei brucei TC221; format: functional, organism-based
[6] = Antiproliferative activity against human HL60 cells after 3 days by sulforhodamine B assay relative to control; format: functional, cell-based; details: HL-60, 72 h
How it was run: (§2)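 SRB cell-proliferation assay on human cancer cell lines. Each sample was first screened at a single concentration of 20 µg/mL. Samples causing over 50% cell death then went to a dose-dependent study to derive IC50 in µg/mL. Ellipticine served as positive control throughout.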

Lu1 [7] = experiment: Antiproliferative activity against human Lu1 cells after 3 days by sulforhodamine B assay relative to control; format: functional, cell-based; details: Lu1, 72 h; how it was run: as §2
SK-MEL-2 [8] = experiment: Antiproliferative activity against human SK-MEL-2 cells after 3 days by sulforhodamine B assay relative to control; format: functional, cell-based; details: SK-MEL-2, 72 h; how it was run: as §2
Plasmodium falciparum [9] = experiment: Antiparasitic activity against Plasmodium falciparum NF54 after 48 hrs by [3H]-hypoxanthine incorporation assay; format: functional, organism-based

IC50 (Plasmodium falciparum [1]): 0.07 µM
Compound: COc1cc(O)c2c(c1-c1c(C)cc(OC)c3c(OC)cccc13)C[C@H](C)N[C@H]2C (stereo in doubt; form 1)

IC50 (Plasmodium falciparum [1]): 0.03 µM
Compound: COc1cc(O)c2c(c1-c1c(C)cc(OC)c3c(OC)cccc13)C[C@H](C)N[C@H]2C (stereo in doubt; form 2)

Compound: COc1cc([C@H]2OC[C@H]3[C@@H]2CO[C@H]3c2cc(OC)c(O[C@@H]3O[C@H](CO)[C@@H](O)[C@H](O)[C@H]3O)c(OC)c2)cc(OC)c1O
Activity [2]: <50% | Activity (Lu1 [3]): <50% | Activity (SK-MEL-2 [4]): <50%

Compound: COc1cc(O)cc2cc(CO)nc(C)c12
Activity [2]: <50% | Activity (Lu1 [3]): <50% | Activity (SK-MEL-2 [4]): <50%

EC50 [5]: 4.2 µM
Compound: COc1cc(C)c(-c2ccc(O)c3c2C[C@@H](C)N[C@@H]3C)c2cccc(O)c12 [DIONCOPHYLLINE C]

Compound: Cc1cc(O)c2c(c1)[C@H](O[C@@H]1O[C@H](CO[C@@H]3O[C@H](CO)[C@@H](O)[C@H](O)[C@H]3O)[C@@H](O)[C@H](O)[C@H]1O)CCC2=O
Activity [2]: <50% | Activity (Lu1 [3]): <50% | Activity (SK-MEL-2 [4]): <50%

Compound: COc1cc(C)cc2ccc(-c3ccc4c(c3O)[C@@H](C)N[C@H](C)C4)c(O)c12
EC50 [5]: 2.6 µM

Compound: Cc1cc(O[C@@H]2O[C@H](CO[C@@H]3OC[C@](O)(CO)[C@H]3O)[C@@H](O)[C@H](O)[C@H]2O)c2c(O)cccc2c1
Activity [2]: <50% | Activity (Lu1 [3]): <50% | Activity (SK-MEL-2 [4]): <50%

Compound: COc1cc(O)ccc1O[C@@H]1O[C@H](COC(=O)c2cc(OC)c(O)c(OC)c2)[C@@H](O)[C@H](O)[C@H]1O
Activity [2]: <50% | Activity (Lu1 [3]): <50% | Activity (SK-MEL-2 [4]): <50%

IC50 (Plasmodium falciparum [1]; Plasmodium falciparum, K1): 0.08 µM
Compound: COc1cc(O)c(-c2c(C)cc(O)c3c(OC)cccc23)c2c1[C@@H](C)N(C)[C@@H](C)C2

EC50 [5]: 3.4 µM
Compound: COc1cccc2c(-c3ccc4c(c3O)[C@@H](C)N[C@H](C)C4)c(C)cc(OC)c12 [DIONCOPHYLLINE A]

Compound: COc1cc(O[C@@H]2O[C@H](CO)[C@@H](O)[C@H](O)[C@H]2O)cc2cc(CO)nc(C)c12
Activity [2]: <50% | Activity (Lu1 [3]): <50% | Activity (SK-MEL-2 [4]): <50%

Compound: COc1cc(O)c(-c2c(C)cc(OC)c3c(OC)cccc23)c2c1[C@@H](C)N[C@@H](C)C2
Activity [2]: >50% | Activity (Lu1 [3]): >50% | Activity (SK-MEL-2 [4]): >50% | IC50 [6]: 5 mg/L (≈ 12.3 µM) | IC50 (Lu1 [7]): 6.5 mg/L (≈ 16 µM) | IC50 (SK-MEL-2 [8]): 6.8 mg/L (≈ 16.7 µM)

IC50 (Plasmodium falciparum [9]): 0.0014 µM
Compound: COc1cccc2c(-c3ccc4c(c3O)[C@@H](C)N[C@H](C)C4)c(C)c(-c3c(C)c(-c4ccc5c(c4O)[C@@H](C)N[C@H](C)C5)c4cccc(OC)c4c3O)c(O)c12
